According to ChEMBL document CHEMBL1629587, “Discovery of a small-molecule inhibitor of {beta}-1,6-glucan synthesis” (2009):
≈ marks a conversion by molar mass, not a printed value. Calls of active or inactive are those of the source. The calls are words filed in the database; no cut-off is given here. Starred links: 1 amine or outer side, 2 acyl side, 3 side chain; linkers in the order of their positions; H or OH if unused. Positions of bridges follow the written chain, without caps; N, C: chain ends. Non-standard residues stand in square brackets, D forms with d. Residues, ends and D or L forms follow the SMILES beside them. *: point of attachment. Orn(4R-OH,5R-OH) = O=C([C@H](C[C@@H](O)[C@@H](O)N[*:3])N[*:1])[*:2]; hTyr(3S-OH,4S-OH) = N[C@H](C(=O)O)[C@H](O)[C@@H](O)c1ccc(O)cc1; Pro(3S-OH,4S-Me) = C[C@H]1CN[C@H](C(=O)O)[C@H]1O; Palmitoyl = CCCCCCCCCCCCCCCC(=O)*; Hyp = O=C(O)[C@@H]1C[C@@H](O)CN1

Key:
[1] = test system: Saccharomyces cerevisiae; assay: Fungicidal activity against Saccharomyces cerevisiae AY-10-R16 mutant after 24 hrs by microdilution method; assay type: functional; conditions: AY-10-R16, 24 h
[2] = test system: Saccharomyces cerevisiae; assay: […] activity against Saccharomyces cerevisiae AY-10 after 24 hrs by microdilution method; assay type: functional; conditions: AY-10, 24 h
[3] = test system: Saccharomyces cerevisiae; assay: […] activity against Saccharomyces cerevisiae AY-10 transformed with pRS416-31 carrying KRE6 gene after 24 hrs by microdilution method; assay type: functional; conditions: AY-10, 24 h
[4] = test system: Saccharomyces cerevisiae; assay: Fungicidal activity against Saccharomyces cerevisiae AY-10-R11 mutant after 24 hrs by microdilution method; assay type: functional; conditions: AY-10-R11, 24 h
[5] = test system: Saccharomyces cerevisiae; assay: […] activity against Saccharomyces cerevisiae AY-10 transformed with empty vector pRS416 after 24 hrs by microdilution method; assay type: functional; conditions: AY-10, 24 h
[6] = test system: Saccharomyces cerevisiae; assay: Fungicidal activity against Saccharomyces cerevisiae AY-10-R4 mutant after 24 hrs by microdilution method; assay type: functional; conditions: AY-10-R4, 24 h
[7] = test system: Saccharomyces cerevisiae; assay: […] activity against Saccharomyces cerevisiae AY-10 transformed with pRS416-13 carrying ADP1 gene after 24 hrs by microdilution method; assay type: functional; conditions: AY-10, 24 h
[8] = test system: Saccharomyces cerevisiae; assay: Fungicidal activity against Saccharomyces cerevisiae AY-10-R15 mutant after 24 hrs by microdilution method; assay type: functional; conditions: AY-10-R15, 24 h
[9] = test system: Kluyveromyces marxianus; assay: Antifungal activity against Candida kefyr ATCC 46764 after 24 hrs by microdilution method; assay type: functional; conditions: ATCC 46764, 24 h
Outline: (§1)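 CLSI broth microdilution run at 30°C instead of standard temperature; starting inoculum 1 × 10^3 to 3 × 10^3 cells/ml; DMSO under 1% final. Endpoints: MIC-0 = lowest concentration giving an optically clear well; MIC-2 = 50% drop versus drug-free control in absorbance at 570 nm with alamar blue redox indicator, used because treated cells clump.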

[10] = test system: Candida albicans; assay: Antifungal activity against Candida albicans ATCC 24433 after 24 hrs by microdilution method; assay type: functional; conditions: ATCC 24433, 24 h; outline: as §1
[11] = test system: Aspergillus fumigatus; assay: Antifungal activity against Aspergillus fumigatus ATCC 36607 after 24 hrs by microdilution method; assay type: functional; conditions: ATCC 36607, 24 h; outline: as §1
[12] = test system: Aspergillus terreus; assay: Antifungal activity against Aspergillus terreus ATCC 28301 after 24 hrs by microdilution method; assay type: functional; conditions: ATCC 28301, 24 h; outline: as §1
[13] = test system: Trichosporon asahii; assay: Antifungal activity against Trichosporon asahii ATCC 90039 after 24 hrs by microdilution method; assay type: functional; conditions: ATCC 90039, 24 h; outline: as §1
[14] = test system: Saccharomyces cerevisiae; assay: Antifungal activity against Saccharomyces cerevisiae YPH500 after 24 hrs by microdilution method; assay type: functional; conditions: YPH500, 24 h
Outline: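 CLSI broth microdilution, incubated at 30°C, starting inoculum 1 × 10^3 to 3 × 10^3 cells/ml; drugs from DMSO, final DMSO below 1%. MIC-0 is the lowest concentration giving an optically clear well. MIC-2 is read with alamar blue as a 50% drop in A570 versus the drug-free control; both endpoints were recorded.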

[15] = test system: Nakaseomyces glabratus; assay: Antifungal activity against Candida glabrata IFO0622 after 24 hrs by microdilution method; assay type: functional; conditions: IFO0622, 24 h; outline: as §1
[16] = test system: Clavispora lusitaniae; assay: Antifungal activity against Candida lusitaniae ATCC 200951 after 24 hrs by microdilution method; assay type: functional; conditions: ATCC 200951, 24 h; outline: as §1
[17] = test system: Candida parapsilosis; assay: Antifungal activity against Candida parapsilosis IFO1396 after 24 hrs by microdilution method; assay type: functional; conditions: Lodderomyces parapsilosis, IFO1396, 24 h; outline: as §1
[18] = test system: Aspergillus flavus; assay: Antifungal activity against Aspergillus flavus ATCC 64025 after 24 hrs by microdilution method; assay type: functional; conditions: ATCC 64025, 24 h; outline: as §1
[19] = test system: Candida tropicalis; assay: Antifungal activity against Candida tropicalis TIMM0313 after 24 hrs by microdilution method; assay type: functional; conditions: TIMM0313, 24 h; outline: as §1
[20] = test system: Nakaseomyces glabratus; assay: Antifungal activity against Candida glabrata ATCC 200918 after 24 hrs by microdilution method; assay type: functional; conditions: ATCC 200918, 24 h; outline: as §1
[21] = test system: Candida tropicalis; assay: Antifungal activity against Candida tropicalis ATCC 200956 after 24 hrs by microdilution method; assay type: functional; conditions: ATCC 200956, 24 h; outline: as §1
[22] = test system: Cryptococcus neoformans; assay: Antifungal activity against Cryptococcus neoformans ATCC 90112 after 24 hrs by microdilution method; assay type: functional; conditions: ATCC 90112, 24 h; outline: as §1
[23] = test system: Pichia kudriavzevii; assay: Antifungal activity against Candida krusei TIMM0269 after 24 hrs by microdilution method; assay type: functional; conditions: TIMM0269, 24 h; outline: as §1
[24] = test system: Candida albicans; assay: Antifungal activity against Candida albicans ATCC MYA-573 after 24 hrs by microdilution method; assay type: functional; conditions: ATCC MYA-573, 24 h; outline: as §1
[25] = test system: Saccharomyces cerevisiae; assay: Inhibition of beta-1,6-Glucan synthesis in Saccharomyces cerevisiae AY-10 assessed as reduction in [14C]glucose incorporation at 0.039 to 0.625 ug/ml after 3 hrs; assay type: functional, organism-based; conditions: at 0.039 to 0.625 µg/mL
Outline: (§2)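 Exponentially growing cells in RPMI 1640 (absorbance ~0.6 at 595 nm) incubated at 30°C with drug plus [14C]glucose at 2 μCi/ml. Cells extracted twice with 3% NaOH at 80°C, then the insoluble material digested overnight at 30°C with Zymolyase 100T (1 mg/ml, pH 7.5). The soluble fraction was dialysed to remove β-1,3-glucan oligosaccharides, and the retained β-1,6-glucan was counted by scintillation. Read-out is percent change in incorporated radioactivity versus the drug-free control.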

[26] = test system: Saccharomyces cerevisiae; assay: Inhibition of beta-1,6-Glucan synthesis in Saccharomyces cerevisiae AY-10 assessed as reduction in [14C]glucose incorporation at 0.078 ug/ml after 3 hrs; assay type: functional, organism-based; conditions: at 0.078 µg/mL; outline: as §2
[27] = test system: Saccharomyces cerevisiae; assay: Inhibition of beta-1,6-Glucan synthesis in Saccharomyces cerevisiae AY-10 assessed as reduction in [14C]glucose incorporation at 0.078 ug/ml after 1 hr; assay type: functional, organism-based; conditions: at 0.078 µg/mL; outline: as §2
[28] = test system: Saccharomyces cerevisiae; assay: Inhibition of beta-1,6-Glucan synthesis in Saccharomyces cerevisiae AY-10 assessed as reduction in [14C]glucose incorporation at 0.039 to 0.625 ug/ml after 1 hr; assay type: functional, organism-based; conditions: at 0.039 to 0.625 µg/mL; outline: as §2
[29] = test system: Saccharomyces cerevisiae; assay: Inhibition of beta-1,6-Glucan synthesis in Saccharomyces cerevisiae AY-10 assessed as reduction in [14C]glucose incorporation at 0.078 to 1.25 ug/ml after 3 hrs; assay type: functional, organism-based; conditions: at 0.078 to 1.25 µg/mL; outline: as §2
[30] = test system: Saccharomyces cerevisiae; assay: Inhibition of beta-1,6-Glucan synthesis assessed as reduction in [14C]glucose incorporation at 0.025 to 4 ug/ml after 1 hr; conditions: AY-10
[31] = test system: Saccharomyces cerevisiae; assay: Inhibition of beta-1,6-Glucan synthesis in Saccharomyces cerevisiae AY-10 assessed as reduction in [14C]glucose incorporation at 0.078 to 1.25 ug/ml after 1 hr; assay type: functional, organism-based; conditions: at 0.078 to 1.25 µg/mL; outline: as §2
[32] = test system: Saccharomyces cerevisiae; assay: Inhibition of beta-1,3-Glucan synthesis in Saccharomyces cerevisiae AY-10 assessed as reduction in [14C]glucose incorporation at 0.039 to 0.625 ug/ml after 1 hr; assay type: functional, organism-based
Outline: (§3)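 Exponential cells in RPMI 1640 at A595 about 0.6, pulse-labelled with [14C]glucose 2 μCi/ml plus drug at 30°C, sampled at 1 and 3 h. Cell wall fractionated: mannan from 3% NaOH extracts at 80°C by Fehling's reaction; residue digested with Zymolyase 100T (1 mg/ml), insoluble part = chitin; β-1,3-glucan = total glucan minus dialysed β-1,6-glucan. Scintillation counting; % change versus untreated.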

[33] = test system: Saccharomyces cerevisiae; assay: Inhibition of beta-1,3-Glucan synthesis in Saccharomyces cerevisiae AY-10 assessed as reduction in [14C]glucose incorporation at 0.039 to 0.625 ug/ml after 3 hrs; assay type: functional, organism-based; outline: as §3
[34] = test system: Nakaseomyces glabratus; assay: Inhibition of beta-1,6-Glucan synthesis in Candida glabrata IFO0622 assessed as reduction in [14C]glucose incorporation at 0.025 to 4 ug/ml after 3 hrs; assay type: functional, organism-based; outline: as §2

Nc1nc(=O)[nH]cc1F [FLUCYTOSINE]
MIC [1]: 2 µg/mL (≈ 15.5 µM) | MIC [2]: 2 µg/mL (≈ 15.5 µM) | MIC [3]: 2 µg/mL (≈ 15.5 µM) | MIC [4]: 4 µg/mL (≈ 31 µM) | MIC [5]: 2 µg/mL (≈ 15.5 µM) | MIC [6]: 2 µg/mL (≈ 15.5 µM) | MIC [7]: 4 µg/mL (≈ 31 µM) | MIC [8]: 4 µg/mL (≈ 31 µM)

OC(Cn1cncn1)(Cn1cncn1)c1ccc(F)cc1F [FLUCONAZOLE]
MIC50 [9]: 0.25 µg/mL (≈ 0.816 µM) | MIC50 [10]: 0.25 µg/mL (≈ 0.816 µM) | MIC50 [11]: > 64 µg/mL | MIC50 [12]: > 64 µg/mL | MIC50 [13]: 4 µg/mL (≈ 13.1 µM) | MIC50 [14]: 4 µg/mL (≈ 13.1 µM) | MIC50 [15]: 2 µg/mL (≈ 6.53 µM) | MIC50 [16]: 0.063 µg/mL (≈ 0.206 µM) | MIC50 [17]: 1 µg/mL (≈ 3.27 µM) | MIC50 [18]: > 64 µg/mL | MIC50 [19]: 0.25 µg/mL (≈ 0.816 µM) | MIC50 [20]: 16 µg/mL (≈ 52.2 µM) | MIC50 [21]: 16 µg/mL (≈ 52.2 µM) | MIC50 [22]: 2 µg/mL (≈ 6.53 µM) | MIC50 [23]: > 64 µg/mL | MIC50 [24]: > 64 µg/mL

C[C@@H]1[C@H](O)[C@@H](C)/C=C/C=C/C=C/C=C/C=C/C=C/C=C/[C@H](O[C@@H]2O[C@H](C)[C@@H](O)[C@H](N)[C@@H]2O)C[C@@H]2O[C@](O)(C[C@@H](O)C[C@@H](O)[C@H](O)CC[C@@H](O)C[C@@H](O)CC(=O)O[C@H]1C)C[C@H](O)[C@H]2C(=O)O [AMPHOTERICIN B]
MIC [1]: 0.25 µg/mL (≈ 0.271 µM) | MIC [2]: 0.25 µg/mL (≈ 0.271 µM) | MIC [3]: 0.25 µg/mL (≈ 0.271 µM) | MIC [4]: 0.125 µg/mL (≈ 0.135 µM) | MIC [5]: 0.25 µg/mL (≈ 0.271 µM) | MIC [6]: 0.0625 µg/mL (≈ 0.0676 µM) | MIC [7]: 0.125 µg/mL (≈ 0.135 µM) | MIC [8]: 0.25 µg/mL (≈ 0.271 µM)

CCCCCCCCCCCCCCCC(=O)N[C@H]1C[C@@H](O)[C@@H](O)NC(=O)[C@@H]2[C@@H](O)[C@@H](C)CN2C(=O)[C@H]([C@@H](C)O)NC(=O)[C@H]([C@H](O)[C@@H](O)c2ccc(O)cc2)NC(=O)[C@@H]2C[C@@H](O)CN2C(=O)[C@H]([C@@H](C)O)NC1=O [ACULEACIN A] (Palmitoyl-[Orn(4R-OH,5R-OH)]T[Hyp][hTyr(3S-OH,4S-OH)]T[Pro(3S-OH,4S-Me)]; lactam 1-C)
MIC [1]: 0.25 µg/mL (≈ 0.241 µM) | MIC [2]: 0.5 µg/mL (≈ 0.483 µM) | MIC [3]: 0.5 µg/mL (≈ 0.483 µM) | inhibition [25]: inactive | inhibition [26]: Active | inhibition [27]: Active | MIC [4]: 0.25 µg/mL (≈ 0.241 µM) | inhibition [28]: inactive | inhibition [29]: Active | Activity [30]: Active | MIC [5]: 0.5 µg/mL (≈ 0.483 µM) | inhibition [31]: Active | inhibition [32]: Active | MIC [6]: 0.125 µg/mL (≈ 0.121 µM) | inhibition [33]: Active | MIC [7]: 0.25 µg/mL (≈ 0.241 µM) | Activity [34]: Active | MIC [8]: 0.5 µg/mL (≈ 0.483 µM)
